Measurements from different studies.
Each line is one published result; the experiments were not run side by side.
Target: 1-phosphatidylinositol 3-phosphate 5-kinase (PIKFYVE, Homo sapiens, UniProt Q9Y2I7)

SMILES	observed	method	concentration	remaining binding [%]
O=C(NCCCN1CCOCC1)c1ccc(Nc2ncc(Cl)c(-c3ccc(Cl)s3)n2)cc1	binding	competition with immobilised ligand	1 µM	53
Nc1ncc2c(n1)-c1c([nH]c3ccc(C#CC4CC4)cc13)CCCC2	binding	competition with immobilised ligand	1 µM	9.8
N[C@@H]1CCN(c2nccc(-c3cnn4ncccc34)n2)C1	binding	–	1 µM	78
CSc1cccnc1N1CCN(Cc2nc3ccccc3[nH]2)CC1	cell-free assay	competition with immobilised ligand	1 µM	100
FC(F)(F)Oc1cccc(-c2cnc3ccc(-c4ccncc4)nn23)c1	cell-free assay	competition with immobilised ligand	5 µM	2.4
O=C(NCCCN1CCOCC1)c1ccc(Nc2nccc(-c3cc4ccccc4s3)n2)cc1	binding	competition with immobilised ligand	1 µM	0.3
CN(CCCC(F)(F)F)c1nccc(-c2cnn3ncccc23)n1	binding	–	1 µM	45
COc1ccc2c(c1)O[C@@H](c1ccc(OC)c(OC)c1)C[C@H]2NC(=O)C1(c2ccc3c(c2)OC(F)(F)O3)CC1	cell-free assay	competition with immobilised ligand	1 µM	100
c1cnn2ncc(-c3ccnc(N4CCC45COC5)n3)c2c1	binding	–	1 µM	92
COc1cccc(CNC(=O)c2nc3scc(COCc4ccc(C(=O)O)cc4)c3c(=O)[nH]2)c1	cell-free assay	competition with immobilised ligand	1 µM	100
C[C@H]1CCN(c2nccc(-c3cnn4ncccc34)n2)C1	binding	–	1 µM	100
O=C(c1ccc(Nc2ncc(Cl)c(-c3ccc(Cl)s3)n2)cc1)N1CCC(N2CCCC2)CC1	binding	competition with immobilised ligand	1 µM	32
CN(C)c1nccc(-c2cnn3ncccc23)n1	binding	–	1 µM	100
COc1cc(-c2cn(C3CCc4c(F)cccc4N(CC(F)(F)F)C3=O)nn2)ccc1-n1cnc(C)c1 (stereo not shown)	cell-free assay	competition with immobilised ligand	1 µM	100
c1cncc(-c2cccc(Nc3nccc(NC4CCCCC4)n3)c2)c1	binding	competition with immobilised ligand	10 µM	29
CN1CCN(c2cnc3c(C4CCN(C(=O)c5ccc(OC(F)(F)F)cc5N)CC4)ncnc3c2)CC1	cell-free assay	competition with immobilised ligand	1 µM	98
CNC(=O)[C@@H]1CC[C@@H](n2c(-c3ccc4cnccc4c3)nc3ccc(C(=O)NCc4cccc(C(N)=O)c4)cc32)C1	binding	competition with immobilised ligand	1 µM	14
CS(=O)(=O)N1CCCC(NC(=O)[C@H](CCC2CCCCC2)NC(=O)c2ccc(CNc3ncnc4c3nnn4-c3ccccc3)cc2)C1 (stereo partly shown)	cell-free assay	competition with immobilised ligand	0.1 µM	61
O=C(Nc1c[nH]nc1C(=O)NC1CCNCC1)c1cc(F)cc(F)c1	binding	competition with immobilised ligand	1 µM	86
